Screening data deposited in PubChem BioAssay by several laboratories.
Tn7 DDE FP: inhibitors of Tn7 peptide binding to human fibrin DD(E); P02675; FP displacement of FITC-Tn7 peptide from fibrin DD(E); 0% = median of compound wells per plate; inhibition, % at 8.3 µM; 0.13% of 370,000 active; AID 720508;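 active = inhibition above the mean of compounds falling within the control limits plus 3 SD of them, cut at about 14% in these data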;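 also: 0% = plate median of compound wells and 100% = 10 µM Aha-Tn7 peptide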
Target sequence (P02675 whole entry, looked up): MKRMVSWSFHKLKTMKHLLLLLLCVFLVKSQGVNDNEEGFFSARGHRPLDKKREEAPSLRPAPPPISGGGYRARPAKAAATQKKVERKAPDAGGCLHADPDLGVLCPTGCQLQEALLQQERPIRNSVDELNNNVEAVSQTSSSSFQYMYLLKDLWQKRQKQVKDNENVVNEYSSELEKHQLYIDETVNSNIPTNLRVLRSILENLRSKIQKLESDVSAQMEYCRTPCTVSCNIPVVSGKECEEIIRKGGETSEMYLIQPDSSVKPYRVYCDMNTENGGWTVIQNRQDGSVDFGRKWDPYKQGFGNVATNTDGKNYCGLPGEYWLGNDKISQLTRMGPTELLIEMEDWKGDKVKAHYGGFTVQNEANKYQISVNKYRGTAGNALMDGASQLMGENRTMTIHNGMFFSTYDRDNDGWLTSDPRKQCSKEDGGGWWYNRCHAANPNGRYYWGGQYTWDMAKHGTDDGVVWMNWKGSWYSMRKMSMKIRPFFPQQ
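Also added: labelled Tn7 tracer, 0.1 µM; Assay system: human fibrin DD(E) protein; Amount: 2 µM fibrin DD(E); Schedule: 10 min compound pre-incubation, 3 h probe incubation at room temperature; Repeats: one replicate per compound; Read-out basis: percent inhibition; Measured by: fluorescence polarization of the labelled Tn7 tracer.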
ABCG2 block: inhibitors of human ABCG2 transporter, ABCB1 counter-screen; Q9UNQ0; IgMXP3 cells, JC-1 efflux, flow cytometry; inhibition, % at 6.6 µM; 0.1% of 190,000 active; AID 1325;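 active = inhibition above 80%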;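 also: 0% = DMSO and 100% = nicardipine control wells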
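material = IgMXP3 (ABCG2) plus far-red-tagged CCRF-Adr (ABCB1) cells | amount = 3 million cells/mL, equal mix of both lines | also added = JC-1 transporter substrate | dosing = one concentration, 6.6 µM final | schedule = 10 min at 25 °C | measured by = flow cytometric JC-1 green MFI at 530 nm | read-out basis = percent efflux inhibition, scaled nicardipine 100% to DMSO 0%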
GRK2 aptamer HTS: blocks RNA aptamer binding to human GRK2; P25098; bead flow cytometry, FAM-aptamer displacement from GRK2; inhibition of aptamer binding, % at 10 µM; 0.59% of 330,000 active; AID 488847;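 active = inhibition of aptamer binding above 40%, roughly 3 SD of noise, on plates passing a quality check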;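 also: median bead fluorescence of bound FAM aptamer so fluorescent compounds give negative values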
Insulin prom up: MIN6 insulin promoter up-regulation; MIN6 insulin promoter-GFP reporter, high-content imaging; stronger effect = higher value; z-score at 5 µM; 0.3% of 190,000 active; AID 1625;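 active = z-score above 3 at 5 µM with at least 500 cells counted in the well; inconclusive = wells under 500 cells, flagged as cytotoxic or low count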
ABCB1 block: human ABCB1 inhibition, ABCG2 as counter-screen; P08183; CCRF-Adr cells, JC-1 efflux, flow cytometry; inhibition, % at 6.6 µM; 0.067% of 190,000 active; AID 1326; in the data active = inhibition above about 40%;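 also: 0% = vehicle and 100% = reference inhibitor; higher value means more JC-1 retained so stronger ABCB1 efflux block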
DDE Tn6 FP inh: inhibitors of Tn6 peptide binding to human fibrin DD(E) | Fibrin DD(E) TRITC-Tn6 fluorescence polarization displacement | inhibition, % at 8.3 µM | 0.21% of 370,000 active | P02675;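 active = inhibition above a per-campaign cutoff: mean of compounds within control limits plus 3 SD, cut at about 15% in these data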;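 also: 0% = median of all compound wells on the plate and 100% = blocking peptide control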
GRK2 CP1: human GRK2 inhibition confirmation, cherry pick 1; shares compounds with GRK2 aptamer HTS; bead-bound GRK2, FAM-aptamer displacement, flow cytometry; aptamer displacement, % at 10 µM; 4% of 2,000 active;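 active = aptamer displacement above 40%, near three times the noise of non-fluorescent compounds, on plates passing quality checks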;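 also: negative values mostly reflect intrinsic compound fluorescence rather than true enhancement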
FAM quench CP1: counter-screen for GRK2 aptamer inhibitors: fluorescent aptamer quenchers; shares compounds with GRK2 aptamer HTS; Carboxyfluorescein RNA aptamer on beads, flow cytometry quenching; stronger effect = lower value; fluorescence response (% of DMSO), % at 10 µM; 2,000 tested, under 10 active;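 active = compounds that quench the bead-bound fluorescent RNA probe, cutting fluorescence to under half of the solvent control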;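 also: counterscreen run without GRK2 so only probe quenching by compound is measured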
GRK2 confirm 2: human GRK2 inhibition confirmation, cherry pick 2. shares compounds with GRK2 aptamer HTS. bead-bound GRK2, FAM-aptamer displacement, flow cytometry. inhibition of aptamer binding, % at 10 µM. 360 tested, under 10 active;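 active = inhibition of aptamer binding above 40%, about triple the noise seen with nonglowing compounds, on plates passing quality control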;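 also: negative values mostly come from compounds that fluoresce themselves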
FAM quench CP2: aptamer fluorescence quenching in GRK2 counter-screen; shares compounds with GRK2 aptamer HTS; carboxyfluorescein RNA aptamer beads, flow cytometry quenching; stronger effect = lower value; fluorescence response vs DMSO, % at 10 µM; 360 tested, under 10 active; AID 588494;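 active = response vs DMSO under 50%, meaning signal dropped by over half, treated as fluorescence quencher; inconclusive = no clear call, values can overlap the other calls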;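 also: labelled aptamer on streptavidin beads without GRK2 as a quench counter-screen; 100% = bead fluorescence of DMSO wells and lower means quenching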
The depositor's hits bear a star; ? = inconclusive; · = no result given. Shown are actives, neighbours in structure and some others; about 0.99% of the full set was active somewhere.

SMILES	Tn7 DDE FP	ABCG2 block	GRK2 aptamer HTS	Insulin prom up	ABCB1 block	DDE Tn6 FP inh	GRK2 CP1	FAM quench CP1	others
CC(=O)Nc1cccc(C(=O)OC(C)C(=O)N2CCc3ccccc32)c1 (centres undefined)	0.2	·	0.0	·	·	-2.1	·	·
COc1ccc(NC(=O)CCS(=O)(=O)c2cccc3nonc23)c(OC)c1	1.6	2.0	1.0	0.49	0.4	0.5	·	·	GRK2 confirm 2=-6.2;FAM quench CP2=100.0
CCNC(=O)C1(C)CCCN(C(=O)c2nc3ccccc3s2)C1 (centres undefined)	-3.4	·	·	·	·	-3.1	·	·
Cc1ccc(/C=N/Nc2cc(C)nc(NCc3ccccc3)n2)cc1	-1.2	·	0.0	-0.52	·	-5.1	·	·
Cc1ccccc1C(=O)NNC(=O)c1cccc([N+](=O)[O-])c1	2.1	2.2	60.0*	-0.28	0.9	1.6	-3.7	101.2
CCCNC(=O)COC(=O)CCC(=O)c1ccc(F)cc1	-0.6	1.1	4.0	-0.23	0.6	-5.9	·	·
COC(=O)[C@H](C(C)C)N(CCCc1cn(CC2CCCCC2)nn1)S(=O)(=O)c1ccccc1Br	2.3	·	·	·	·	-1.3	·	·
CCOc1cccc(/C(O)=C2/C(=O)C(=O)N(CCOC)C2c2ccco2)c1 (centres undefined)	0.7	5.3	47.0*	-0.46	0.8	4.1	9.5	111.5
CC(C)(C)c1ccc(-c2nnc3n2N=C(c2ccc(Cl)cc2)CS3)cc1	-5.2	·	·	·	·	0.5	·	·
CCOC(=O)Cn1cc(CN2C(C(=O)OC)CN(Cc3ccc(F)cc3)CCS2(=O)=O)nn1 (centres undefined)	-6.3	·	·	·	·	-1.1	·	·
Cc1ccccc1N1CC(C(=O)N2CCCCCC2)CC1=O (centres undefined)	0.0	·	65.0*	·	·	3.8	-1.6	97.5
Cc1cccc(NC(=O)c2nc[nH]c2C(=O)N[C@@H](Cc2ccccc2)C(=O)OCc2ccccc2)c1	-0.3	·	51.0*	-0.36	·	-9.2	-2.1	102.8	GRK2 confirm 2=-16.6;FAM quench CP2=92.0
CC(=O)N(c1ccc(N(C(C)=O)S(=O)(=O)c2cccs2)cc1)S(=O)(=O)c1cccs1	-1.8	-0.1	53.0*	·	0.3	1.3	-1.6	99.9
Cc1ccc(CONC(=O)c2cccc([N+](=O)[O-])c2)cc1	1.2	·	43.0*	·	·	-0.7	·	·	GRK2 confirm 2=-10.6;FAM quench CP2=100.0
Cc1cc(/C=N\NC(=O)COc2cccc3cccnc23)c(C)n1-c1ccc(Br)cc1	5.5	20.2	55.0*	-0.14	2.3	-4.7	-8.2	123.2
O=C(Cn1nc(-c2ccccc2)ccc1=O)NCCc1ccc(F)cc1	3.6	·	·	·	·	5.2	·	·
O=c1cc(O)c2ccc(O)cc2o1	5.7	-0.4	2.0	-0.04	-0.7	1.8	·	·
O=C(c1cc(Cl)cc(Cl)c1)N1CC[C@H]2[C@H](CCCN2Cc2cc(F)cc(F)c2)C1	6.0	·	·	·	·	-9.5	·	·
COc1ccc(-c2cccc(C3CC=CC4C3C(=O)N(Cc3ccccc3)C4c3ccc(C(F)(F)F)cc3)c2)cc1 (centres undefined)	-1.2	·	0.0	·	·	1.8	·	·
Cc1ccc([C@H]2N[C@]3(CCCN(Cc4ccc(C(F)(F)F)cc4)C3=O)[C@H]3C(=O)N(C)C(=O)[C@@H]23)cc1	-1.7	·	·	·	·	-1.1	·	·
COC(=O)[C@]12C[C@H](CC(=O)N3CCOCC3)C(=O)N(Cc3ccco3)C1=C[C@H](C(C)C)O[C@@H]2C1CC1	-4.7	·	·	·	·	-1.2	·	·
CC(COc1ccc(C(F)(F)F)cc1)CN1CCC(C(O)(c2ccccc2)c2ccccc2)CC1 (centres undefined)	-5.2	·	·	·	·	-5.8	·	·
CCN(CC(=O)Nc1ccc(NC(C)=O)cc1)C(=O)C1CC(=O)N(CCc2ccc(OC)c(OC)c2)C1 (centres undefined)	5.5	·	92.0*	·	·	1.3	-62.6	98.0
O=C(Nn1cnnc1)c1cc(Br)ccc1Cl	-6.1	·	53.0*	·	·	0.2	-1.2	99.6
